How the values were obtained:
[1] = biological target: Cyclin-dependent kinase 4 (Homo sapiens) (UniProt P11802); assay: Inhibition of human recombinant CDK4 at 500 nM related to control ULK1
[2] = biological target: Protein kinase C theta type (Homo sapiens) (UniProt Q04759); assay: Inhibition of human recombinant PKCt at 500 nM related to control ULK1
[3] = biological target: T1, Tyrosine-protein kinase TXK (Homo sapiens) (UniProt P42681); assay: Inhibition of human recombinant TXK at 500 nM related to control ULK1
T1 sequence (whole entry): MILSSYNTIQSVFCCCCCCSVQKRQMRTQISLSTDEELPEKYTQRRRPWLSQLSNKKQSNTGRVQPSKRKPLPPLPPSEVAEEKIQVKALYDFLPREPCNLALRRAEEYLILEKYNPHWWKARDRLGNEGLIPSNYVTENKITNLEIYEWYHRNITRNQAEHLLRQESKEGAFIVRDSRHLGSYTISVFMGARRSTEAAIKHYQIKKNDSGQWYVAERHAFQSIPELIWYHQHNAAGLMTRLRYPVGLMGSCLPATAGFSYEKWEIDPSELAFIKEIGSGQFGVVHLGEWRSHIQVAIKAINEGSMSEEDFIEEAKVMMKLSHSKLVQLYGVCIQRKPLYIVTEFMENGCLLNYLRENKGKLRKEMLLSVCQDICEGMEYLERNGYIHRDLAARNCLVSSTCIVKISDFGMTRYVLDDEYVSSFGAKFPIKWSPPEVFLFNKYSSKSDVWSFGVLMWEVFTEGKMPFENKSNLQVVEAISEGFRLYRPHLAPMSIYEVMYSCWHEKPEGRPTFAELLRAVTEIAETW

[4] = biological target: Serine/threonine-protein kinase PAK 1 (Homo sapiens) (UniProt Q13153); assay: Inhibition of human recombinant PAK1 at 500 nM related to control ULK1
[5] = biological target: Tyrosine-protein kinase Fes/Fps (Homo sapiens) (UniProt P07332); assay: Inhibition of human recombinant FES at 15 nM in presence of ATP by radiometric assay relative to control
Tyrosine-protein kinase Fes/Fps (Homo sapiens), sequence (P07332 whole entry): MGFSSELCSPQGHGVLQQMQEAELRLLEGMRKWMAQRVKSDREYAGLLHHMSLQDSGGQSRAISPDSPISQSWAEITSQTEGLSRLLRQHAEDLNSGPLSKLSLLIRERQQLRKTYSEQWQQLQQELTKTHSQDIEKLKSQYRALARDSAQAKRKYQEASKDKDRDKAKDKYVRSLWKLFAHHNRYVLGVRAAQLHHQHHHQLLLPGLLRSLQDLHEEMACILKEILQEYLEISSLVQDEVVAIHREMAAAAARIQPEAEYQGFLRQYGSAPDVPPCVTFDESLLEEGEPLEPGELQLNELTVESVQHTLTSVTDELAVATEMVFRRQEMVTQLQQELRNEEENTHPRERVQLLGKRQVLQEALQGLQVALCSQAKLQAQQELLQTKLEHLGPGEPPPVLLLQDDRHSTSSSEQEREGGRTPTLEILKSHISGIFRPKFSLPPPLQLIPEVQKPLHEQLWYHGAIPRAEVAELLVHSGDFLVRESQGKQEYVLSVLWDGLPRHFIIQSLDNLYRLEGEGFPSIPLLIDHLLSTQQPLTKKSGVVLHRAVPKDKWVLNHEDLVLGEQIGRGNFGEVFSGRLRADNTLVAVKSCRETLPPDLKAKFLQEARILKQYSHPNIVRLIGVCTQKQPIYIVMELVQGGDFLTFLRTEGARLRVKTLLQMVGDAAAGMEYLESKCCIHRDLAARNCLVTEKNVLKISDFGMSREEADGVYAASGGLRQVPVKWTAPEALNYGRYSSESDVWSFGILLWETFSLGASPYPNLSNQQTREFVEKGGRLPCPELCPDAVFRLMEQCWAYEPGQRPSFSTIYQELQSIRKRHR

[6] = biological target: Protein-tyrosine kinase 2-beta (Homo sapiens) (UniProt Q14289); assay: Inhibition of human recombinant PYK2 at 15 nM in presence of ATP by radiometric assay relative to control
Protein-tyrosine kinase 2-beta (Homo sapiens), sequence (Q14289 whole entry, looked up): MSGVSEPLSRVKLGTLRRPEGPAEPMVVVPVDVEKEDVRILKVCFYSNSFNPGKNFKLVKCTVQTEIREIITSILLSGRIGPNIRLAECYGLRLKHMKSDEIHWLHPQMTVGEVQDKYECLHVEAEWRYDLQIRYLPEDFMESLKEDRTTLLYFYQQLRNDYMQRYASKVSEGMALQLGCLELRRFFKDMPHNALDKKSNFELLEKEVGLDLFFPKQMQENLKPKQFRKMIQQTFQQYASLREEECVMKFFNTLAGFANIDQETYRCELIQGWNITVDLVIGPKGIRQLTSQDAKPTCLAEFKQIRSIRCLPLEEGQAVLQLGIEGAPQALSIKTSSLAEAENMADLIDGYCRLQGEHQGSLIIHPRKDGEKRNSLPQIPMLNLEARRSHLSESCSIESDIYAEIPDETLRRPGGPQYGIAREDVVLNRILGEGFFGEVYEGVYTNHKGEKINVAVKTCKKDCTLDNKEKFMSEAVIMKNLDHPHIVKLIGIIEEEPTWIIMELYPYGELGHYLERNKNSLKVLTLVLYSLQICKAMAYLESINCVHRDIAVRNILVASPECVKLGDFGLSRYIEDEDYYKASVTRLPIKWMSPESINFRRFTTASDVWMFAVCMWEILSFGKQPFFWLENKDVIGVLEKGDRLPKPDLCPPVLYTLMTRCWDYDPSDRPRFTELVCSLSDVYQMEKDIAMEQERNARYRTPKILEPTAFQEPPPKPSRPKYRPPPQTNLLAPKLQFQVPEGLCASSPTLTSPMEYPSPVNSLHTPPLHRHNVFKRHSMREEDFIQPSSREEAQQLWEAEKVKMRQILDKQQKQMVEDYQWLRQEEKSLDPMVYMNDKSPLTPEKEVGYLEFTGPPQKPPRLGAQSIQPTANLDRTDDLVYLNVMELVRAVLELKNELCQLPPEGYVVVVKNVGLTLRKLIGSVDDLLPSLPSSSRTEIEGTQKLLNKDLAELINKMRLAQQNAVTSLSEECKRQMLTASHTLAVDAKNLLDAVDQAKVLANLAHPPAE

[7] = biological target: High affinity nerve growth factor receptor (Homo sapiens) (UniProt P04629); assay: Inhibition of human recombinant TRKA at 15 nM in presence of ATP by radiometric assay relative to control
High affinity nerve growth factor receptor (Homo sapiens), sequence (P04629 33-796 limits assumed): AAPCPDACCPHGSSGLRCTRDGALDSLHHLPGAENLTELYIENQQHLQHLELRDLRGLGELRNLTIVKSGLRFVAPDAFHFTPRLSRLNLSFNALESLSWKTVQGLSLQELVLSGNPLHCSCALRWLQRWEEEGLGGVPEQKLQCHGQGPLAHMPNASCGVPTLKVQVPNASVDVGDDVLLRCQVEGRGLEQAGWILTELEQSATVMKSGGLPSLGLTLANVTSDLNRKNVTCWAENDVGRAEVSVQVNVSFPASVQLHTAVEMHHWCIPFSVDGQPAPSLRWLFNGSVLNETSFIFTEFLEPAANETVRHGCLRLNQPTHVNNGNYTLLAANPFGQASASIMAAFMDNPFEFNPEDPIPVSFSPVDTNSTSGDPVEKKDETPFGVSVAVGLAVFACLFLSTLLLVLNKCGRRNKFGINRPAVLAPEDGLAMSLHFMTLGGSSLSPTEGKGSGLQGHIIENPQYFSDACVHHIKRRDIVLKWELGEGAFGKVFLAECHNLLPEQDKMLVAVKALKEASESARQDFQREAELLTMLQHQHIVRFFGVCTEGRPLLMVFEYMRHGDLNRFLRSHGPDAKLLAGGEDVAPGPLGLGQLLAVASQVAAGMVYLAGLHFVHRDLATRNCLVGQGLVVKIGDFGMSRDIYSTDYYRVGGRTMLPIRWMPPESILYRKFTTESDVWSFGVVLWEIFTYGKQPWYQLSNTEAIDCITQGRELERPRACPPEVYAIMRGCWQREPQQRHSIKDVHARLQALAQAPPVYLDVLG

[8] = biological target: Tyrosine-protein kinase receptor UFO (Homo sapiens) (UniProt P30530); assay: Inhibition of human recombinant AXL at 15 nM related to control ULK1
Outline: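 Panel of 327 recombinant human kinases, each assayed in vitro by radiometric activity assay in duplicate at a single inhibitor concentration per compound, chosen with reference to its ULK1 inhibition. Activity remaining was expressed as percent of vehicle control, and percent inhibition was calculated as 100 minus percent activity remaining.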

[9] = biological target: Tyrosine-protein kinase CSK (Homo sapiens) (UniProt P41240); assay: Inhibition of human recombinant CSK at 15 nM related to control ULK1
Tyrosine-protein kinase CSK (Homo sapiens), sequence (P41240 2-450 limits assumed): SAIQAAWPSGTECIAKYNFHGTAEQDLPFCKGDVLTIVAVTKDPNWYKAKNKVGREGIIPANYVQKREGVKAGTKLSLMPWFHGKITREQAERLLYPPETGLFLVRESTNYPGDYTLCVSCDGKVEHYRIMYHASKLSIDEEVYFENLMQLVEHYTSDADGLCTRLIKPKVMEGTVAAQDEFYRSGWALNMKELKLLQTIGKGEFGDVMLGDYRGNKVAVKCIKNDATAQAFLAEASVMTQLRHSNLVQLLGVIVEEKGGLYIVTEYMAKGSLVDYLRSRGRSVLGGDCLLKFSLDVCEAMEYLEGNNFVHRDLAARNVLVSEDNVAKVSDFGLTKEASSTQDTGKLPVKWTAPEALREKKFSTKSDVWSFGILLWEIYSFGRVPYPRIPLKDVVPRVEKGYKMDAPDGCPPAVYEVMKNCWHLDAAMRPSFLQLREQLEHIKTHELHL

[10] = biological target: T2, Myosin-IIIb (Homo sapiens) (UniProt Q8WXR4); assay: Inhibition of human recombinant MYO3B at 15 nM related to control ULK1
T2 sequence (whole entry): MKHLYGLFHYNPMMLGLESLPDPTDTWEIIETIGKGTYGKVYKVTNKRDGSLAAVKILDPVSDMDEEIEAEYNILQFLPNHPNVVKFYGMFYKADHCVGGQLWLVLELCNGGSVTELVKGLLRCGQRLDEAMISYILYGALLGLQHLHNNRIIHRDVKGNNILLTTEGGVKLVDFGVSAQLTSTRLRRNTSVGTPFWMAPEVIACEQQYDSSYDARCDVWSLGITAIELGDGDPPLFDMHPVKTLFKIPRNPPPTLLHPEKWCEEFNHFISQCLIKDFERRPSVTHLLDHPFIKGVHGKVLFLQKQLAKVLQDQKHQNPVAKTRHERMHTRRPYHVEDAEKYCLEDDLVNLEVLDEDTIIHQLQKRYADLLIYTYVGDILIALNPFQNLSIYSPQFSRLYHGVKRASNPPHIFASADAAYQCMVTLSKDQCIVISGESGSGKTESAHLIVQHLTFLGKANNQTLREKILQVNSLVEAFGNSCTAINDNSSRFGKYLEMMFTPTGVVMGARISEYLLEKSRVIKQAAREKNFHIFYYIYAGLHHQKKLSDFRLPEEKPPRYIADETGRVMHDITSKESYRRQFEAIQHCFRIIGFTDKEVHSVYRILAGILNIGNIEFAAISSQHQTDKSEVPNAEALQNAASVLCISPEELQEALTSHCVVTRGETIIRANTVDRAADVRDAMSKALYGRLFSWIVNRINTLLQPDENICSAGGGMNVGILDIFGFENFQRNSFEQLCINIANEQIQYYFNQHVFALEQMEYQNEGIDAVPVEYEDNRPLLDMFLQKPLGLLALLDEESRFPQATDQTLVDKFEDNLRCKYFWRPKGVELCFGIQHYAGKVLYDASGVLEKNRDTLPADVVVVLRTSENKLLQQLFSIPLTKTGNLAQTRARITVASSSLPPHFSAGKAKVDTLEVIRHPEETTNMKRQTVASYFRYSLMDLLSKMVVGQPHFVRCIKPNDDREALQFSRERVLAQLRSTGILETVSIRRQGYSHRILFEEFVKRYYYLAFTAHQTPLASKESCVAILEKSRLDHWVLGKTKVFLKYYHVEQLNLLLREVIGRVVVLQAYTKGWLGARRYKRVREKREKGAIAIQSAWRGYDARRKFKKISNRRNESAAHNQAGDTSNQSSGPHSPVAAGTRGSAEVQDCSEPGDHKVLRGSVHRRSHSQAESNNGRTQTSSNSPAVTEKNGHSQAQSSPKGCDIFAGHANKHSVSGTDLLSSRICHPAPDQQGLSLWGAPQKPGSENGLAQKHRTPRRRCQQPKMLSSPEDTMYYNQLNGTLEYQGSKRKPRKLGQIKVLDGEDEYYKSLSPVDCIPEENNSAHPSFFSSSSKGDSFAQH

[11] = biological target: Serine/threonine-protein kinase 33 (Homo sapiens) (UniProt Q9BYT3); assay: Inhibition of human recombinant STK33 at 15 nM related to control ULK1
Serine/threonine-protein kinase 33 (Homo sapiens), sequence (Q9BYT3 whole entry, looked up): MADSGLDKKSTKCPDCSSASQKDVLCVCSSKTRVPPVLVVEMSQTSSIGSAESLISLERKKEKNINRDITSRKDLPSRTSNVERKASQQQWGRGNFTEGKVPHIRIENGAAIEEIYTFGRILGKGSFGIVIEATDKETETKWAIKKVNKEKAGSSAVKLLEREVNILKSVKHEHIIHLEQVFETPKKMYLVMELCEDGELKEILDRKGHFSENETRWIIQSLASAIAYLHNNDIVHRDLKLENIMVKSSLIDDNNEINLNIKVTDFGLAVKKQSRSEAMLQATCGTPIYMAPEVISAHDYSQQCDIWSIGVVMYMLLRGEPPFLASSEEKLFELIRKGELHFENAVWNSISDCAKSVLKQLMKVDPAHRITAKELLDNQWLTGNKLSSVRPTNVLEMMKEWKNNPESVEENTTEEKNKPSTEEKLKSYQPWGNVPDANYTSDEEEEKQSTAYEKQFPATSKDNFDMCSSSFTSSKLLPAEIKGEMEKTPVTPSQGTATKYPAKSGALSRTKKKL

[12] = biological target: DNA-PK/Ku70/Ku85 (Homo sapiens) (UniProt P78527+P12956+P13010); assay: Inhibition of human recombinant DNAPK at 40 nM in presence of ATP by radiometric assay relative to control; format: protein-complex assay
[13] = biological target: Tyrosine-protein kinase FRK (Homo sapiens) (UniProt P42685); assay: Inhibition of human recombinant FRK at 40 nM in presence of ATP by radiometric assay relative to control
Tyrosine-protein kinase FRK (Homo sapiens), sequence (P42685 whole entry): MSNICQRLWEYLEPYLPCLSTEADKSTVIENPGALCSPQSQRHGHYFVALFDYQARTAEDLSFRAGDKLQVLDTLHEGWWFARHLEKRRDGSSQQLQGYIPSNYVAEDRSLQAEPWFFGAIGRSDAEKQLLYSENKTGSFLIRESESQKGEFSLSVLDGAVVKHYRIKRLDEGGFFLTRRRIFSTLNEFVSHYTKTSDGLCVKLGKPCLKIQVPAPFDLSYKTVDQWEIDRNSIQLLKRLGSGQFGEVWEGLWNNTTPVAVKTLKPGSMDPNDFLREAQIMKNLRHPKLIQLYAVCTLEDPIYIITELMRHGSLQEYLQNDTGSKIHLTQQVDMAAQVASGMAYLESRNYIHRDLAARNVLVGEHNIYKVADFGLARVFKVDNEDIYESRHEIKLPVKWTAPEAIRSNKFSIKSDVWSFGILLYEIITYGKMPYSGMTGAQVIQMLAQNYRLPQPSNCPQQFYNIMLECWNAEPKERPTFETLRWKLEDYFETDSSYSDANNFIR

[14] = biological target: Serine/threonine-protein kinase PAK 3 (Homo sapiens) (UniProt O75914); assay: Inhibition of human recombinant PAK3 at 40 nM in presence of ATP by radiometric assay relative to control
Serine/threonine-protein kinase PAK 3 (Homo sapiens), sequence (O75914 whole entry, looked up): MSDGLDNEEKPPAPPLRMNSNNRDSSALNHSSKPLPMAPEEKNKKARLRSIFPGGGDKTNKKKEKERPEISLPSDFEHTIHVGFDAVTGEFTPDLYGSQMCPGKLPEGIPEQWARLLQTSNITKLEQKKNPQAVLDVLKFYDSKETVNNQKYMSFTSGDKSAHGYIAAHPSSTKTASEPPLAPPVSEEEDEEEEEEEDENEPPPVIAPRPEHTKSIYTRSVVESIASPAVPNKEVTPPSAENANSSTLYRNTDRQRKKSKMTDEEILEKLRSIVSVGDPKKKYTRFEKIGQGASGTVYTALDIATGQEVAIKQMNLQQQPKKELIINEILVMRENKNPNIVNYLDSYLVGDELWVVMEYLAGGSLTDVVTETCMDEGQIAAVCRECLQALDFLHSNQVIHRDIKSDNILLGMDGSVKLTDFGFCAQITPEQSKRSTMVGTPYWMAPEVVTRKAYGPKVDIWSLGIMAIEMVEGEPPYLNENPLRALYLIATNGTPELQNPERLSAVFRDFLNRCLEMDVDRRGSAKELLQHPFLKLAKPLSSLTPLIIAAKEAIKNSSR

Cyclin-dependent kinase 4 (Homo sapiens), sequence (P11802 whole entry): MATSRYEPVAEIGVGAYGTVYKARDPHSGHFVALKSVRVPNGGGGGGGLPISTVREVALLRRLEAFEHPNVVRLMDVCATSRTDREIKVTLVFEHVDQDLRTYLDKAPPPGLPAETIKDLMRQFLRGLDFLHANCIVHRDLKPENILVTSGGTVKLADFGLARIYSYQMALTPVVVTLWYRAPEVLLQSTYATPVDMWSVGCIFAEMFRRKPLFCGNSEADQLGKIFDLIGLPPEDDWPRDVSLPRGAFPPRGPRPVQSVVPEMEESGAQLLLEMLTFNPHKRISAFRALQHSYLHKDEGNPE

`CNC(=O)c1ccccc1Oc1nc(Nc2cc(OC)c(OC)c(OC)c2)ncc1Br` gave a fold change (FC) [1] of 0, a fold change (FC) [2] of 0 and a fold change (FC) [3] of 0.23. The fold change (FC) [4] was 0.27.

`CC(C)[C@H](NC(=O)c1cc(-c2cnn3cc(-c4ccc(OCCN5CCCCC5)cc4)cnc23)cs1)C(F)(F)F` showed an inhibition [5] of 0%, an inhibition [6] of 0% and an inhibition [7] of 0%. It also gave a fold change (FC) [8] of 0.13, a fold change (FC) [9] of 0.14 and a fold change (FC) [10] of 0.07. The fold change (FC) [11] was 0.18.

In the case of `O=C(N[C@@H](C1CC1)C(F)(F)F)c1cc(-c2cnn3cc(-c4ccc(F)cc4)cnc23)cs1`, the inhibition [12] is reported as 9%, the inhibition [13] is reported as 0% and the inhibition [14] is reported as 0%.
